Published values collected from several papers.
Lines come from different studies, so protocols differ.
Target: Serine/threonine-protein kinase NIM1 (NIM1K, Homo sapiens, UniProt Q8IY84)

| Compound | assay | setting | remaining binding [%] |
| --- | --- | --- | --- |
| N[C@@H]1CCN(c2nccc(-c3cnn4ncccc34)n2)C1 | binding | 1 µM | 79 |
| COc1ccc2c(c1)O[C@H](c1ccc(OC)c(OC)c1)C[C@@H]2NC(=O)C1(c2ccc3c(c2)OC(F)(F)O3)CC1 | cell-free assay, competition with immobilised ligand | 1 µM | 84 |
| O=C(c1ccc(Nc2ncc(Cl)c(-c3cc4ccccc4s3)n2)cc1)N1CCC(N2CCCC2)CC1 | binding, competition with immobilised ligand | 1 µM | 20 |
| CC1=C(C#N)[C@@H](c2ccc3[nH]nc(C)c3c2)C(C#N)=C(c2ccc(Cl)cc2)N1 | cell-free assay, competition with immobilised ligand | 1 µM | 100 |
| FC(F)(F)Oc1cccc(-c2cnc3ccc(-c4ccncc4)nn23)c1 | cell-free assay, competition with immobilised ligand | 5 µM | 87 |
| O=C(c1ccc(Nc2nccc(-c3cc4ccccc4s3)n2)cc1)N1CCC(N2CCCC2)CC1 | binding, competition with immobilised ligand | 1 µM | 80 |
| O=C(Nc1c[nH]nc1C(=O)NC1CCNCC1)c1cc(F)cc(F)c1 | binding, competition with immobilised ligand | 1 µM | 100 |
| Cc1cnn2ncc(-c3ccnc(N(C)C)n3)c2c1 | binding | 1 µM | 92 |
| O=C(Nc1cccnn1)N1CCC(=Cc2cccc(Oc3ccc(C(F)(F)F)cn3)c2)CC1 | cell-free assay, competition with immobilised ligand | 1 µM | 100 |
| CC1CCCN1c1nccc(-c2cnn3ncccc23)n1 (stereo not shown) | binding | 1 µM | 95 |
| COc1cnc(Nc2cccc(S(N)(=O)=O)c2)nc1N1CCN(c2ccccc2)CC1 | binding, competition with immobilised ligand | 1 µM | 71 |
| COc1cccc(CNC(=O)c2nc3scc(COCc4ccc(C(=O)O)cc4)c3c(=O)[nH]2)c1 | cell-free assay, competition with immobilised ligand | 1 µM | 100 |
| c1cnn2ncc(-c3ccnc(N4CCC45COC5)n3)c2c1 | binding | 1 µM | 61 |
| CNC(=O)[C@@H]1CC[C@@H](n2c(-c3ccc4cnccc4c3)nc3ccc(C(=O)NCc4cccc(C(N)=O)c4)cc32)C1 | binding, competition with immobilised ligand | 1 µM | 100 |
| C[C@@H](c1ccc(-n2cnc3c(N)ncnc32)cc1)N1CCc2nn(C)c(Cc3ccccc3)c2C1=O | binding, competition with immobilised ligand | 0.1 µM | 67 |
| C=CC(=O)N1CCC(C(=O)NCC(=O)N2CCN(c3nc(-c4cnc(N)nc4C(F)F)nc(N4CCOCC4)n3)CC2)CC1 | binding, competition with immobilised ligand | 1 µM | 100 |
| CCC(=O)N[C@H]1CC[C@@H](C(=O)N(C)c2ccc(-c3nc4ccccc4o3)cc2)C1 | cell-free assay, competition with immobilised ligand | 1 µM | 88 |
| COc1ccnn2ncc(-c3ccnc(N(C)C)n3)c12 | binding | 1 µM | 100 |
| Cc1nc(C2CCN(C(=O)c3ccc(OC(F)(F)F)cc3N)CC2)c2ncc(N3CCN(C)CC3)cc2n1 | cell-free assay, competition with immobilised ligand | 1 µM | 89 |
| C[C@H]1CCN(c2nccc(-c3cnn4ncccc34)n2)C1 | binding | 1 µM | 82 |
| CO[C@@H](C)c1c(Nc2ccc([C@H](N(C)C(=O)C3CCS(=O)(=O)CC3)C(F)(F)F)cc2)cnc2cc(Cl)nn12 | cell-free assay, competition with immobilised ligand | 1 µM | 79 |
| Cc1cnc(Nc2ccc(C(=O)N3CCC(N4CCCC4)CC3)cc2)nc1-c1cc2ccccc2s1 | binding, competition with immobilised ligand | 1 µM | 22 |
